The inhibition is the drop in the measured response relative to a control, in per cent. A word on the ED50: it is the midpoint of the dose-response relation. As usually defined, the IC50 is the concentration that gives 50% inhibition.

Calls of active or inactive are those of the source. No cut-off for these calls is given here.

Data on twelve compounds can be found in ChEMBL document CHEMBL1287756, “Design and synthesis of an androgen receptor pure antagonist (CH5137291) for the treatment of castration-resistant prostate cancer” (Bioorg Med Chem, 2010).

Series [1] in a line: Metabolic stability in human liver microsomes assessed as compound remaining after 15 mins by LC-MS/MS analysis. The format is ADME, Microsome. Particulars: read-out: Stability. In a few lines:
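Human liver microsomes in phosphate buffer (pH 7.4) with NADPH added. Percent of parent compound remaining measured after 15 min.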

Series [2] addresses T1, Androgen receptor (Homo sapiens) (UniProt P10275).
T1 sequence (whole entry): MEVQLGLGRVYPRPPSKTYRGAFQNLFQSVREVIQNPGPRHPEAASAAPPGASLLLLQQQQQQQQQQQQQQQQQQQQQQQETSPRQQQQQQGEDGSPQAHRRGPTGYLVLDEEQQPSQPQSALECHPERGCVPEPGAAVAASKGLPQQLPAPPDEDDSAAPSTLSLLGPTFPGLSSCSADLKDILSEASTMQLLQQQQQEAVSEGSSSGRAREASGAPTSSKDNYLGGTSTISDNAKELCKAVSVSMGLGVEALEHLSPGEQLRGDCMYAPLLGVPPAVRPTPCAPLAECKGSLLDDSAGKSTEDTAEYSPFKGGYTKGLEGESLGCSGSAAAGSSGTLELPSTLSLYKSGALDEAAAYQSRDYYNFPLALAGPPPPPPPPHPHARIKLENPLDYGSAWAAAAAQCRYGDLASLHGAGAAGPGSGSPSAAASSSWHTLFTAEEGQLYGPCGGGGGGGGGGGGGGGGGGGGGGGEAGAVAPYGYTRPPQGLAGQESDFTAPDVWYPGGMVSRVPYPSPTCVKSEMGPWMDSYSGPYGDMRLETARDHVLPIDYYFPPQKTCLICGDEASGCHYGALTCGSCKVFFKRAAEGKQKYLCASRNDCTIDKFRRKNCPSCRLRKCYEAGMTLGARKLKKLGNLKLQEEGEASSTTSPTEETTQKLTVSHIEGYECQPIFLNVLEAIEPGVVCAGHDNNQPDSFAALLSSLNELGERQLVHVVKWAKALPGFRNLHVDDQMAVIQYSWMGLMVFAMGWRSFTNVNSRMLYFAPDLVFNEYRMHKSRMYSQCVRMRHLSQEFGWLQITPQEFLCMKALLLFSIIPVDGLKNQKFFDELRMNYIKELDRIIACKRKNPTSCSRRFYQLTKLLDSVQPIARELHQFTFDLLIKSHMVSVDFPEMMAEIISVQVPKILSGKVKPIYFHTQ
The conditions noted are these: HeLa.

The target in a further series is hERG (KCNH2) (Homo sapiens, UniProt Q12809). As to the kind of experiment: Inhibition of human ERG at 10 uM by whole cell patch-clamp technique. A digest of the protocol: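 hERG current recorded by whole-cell patch clamp; one experiment run in duplicate.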
hERG (KCNH2), sequence (Q12809 whole entry): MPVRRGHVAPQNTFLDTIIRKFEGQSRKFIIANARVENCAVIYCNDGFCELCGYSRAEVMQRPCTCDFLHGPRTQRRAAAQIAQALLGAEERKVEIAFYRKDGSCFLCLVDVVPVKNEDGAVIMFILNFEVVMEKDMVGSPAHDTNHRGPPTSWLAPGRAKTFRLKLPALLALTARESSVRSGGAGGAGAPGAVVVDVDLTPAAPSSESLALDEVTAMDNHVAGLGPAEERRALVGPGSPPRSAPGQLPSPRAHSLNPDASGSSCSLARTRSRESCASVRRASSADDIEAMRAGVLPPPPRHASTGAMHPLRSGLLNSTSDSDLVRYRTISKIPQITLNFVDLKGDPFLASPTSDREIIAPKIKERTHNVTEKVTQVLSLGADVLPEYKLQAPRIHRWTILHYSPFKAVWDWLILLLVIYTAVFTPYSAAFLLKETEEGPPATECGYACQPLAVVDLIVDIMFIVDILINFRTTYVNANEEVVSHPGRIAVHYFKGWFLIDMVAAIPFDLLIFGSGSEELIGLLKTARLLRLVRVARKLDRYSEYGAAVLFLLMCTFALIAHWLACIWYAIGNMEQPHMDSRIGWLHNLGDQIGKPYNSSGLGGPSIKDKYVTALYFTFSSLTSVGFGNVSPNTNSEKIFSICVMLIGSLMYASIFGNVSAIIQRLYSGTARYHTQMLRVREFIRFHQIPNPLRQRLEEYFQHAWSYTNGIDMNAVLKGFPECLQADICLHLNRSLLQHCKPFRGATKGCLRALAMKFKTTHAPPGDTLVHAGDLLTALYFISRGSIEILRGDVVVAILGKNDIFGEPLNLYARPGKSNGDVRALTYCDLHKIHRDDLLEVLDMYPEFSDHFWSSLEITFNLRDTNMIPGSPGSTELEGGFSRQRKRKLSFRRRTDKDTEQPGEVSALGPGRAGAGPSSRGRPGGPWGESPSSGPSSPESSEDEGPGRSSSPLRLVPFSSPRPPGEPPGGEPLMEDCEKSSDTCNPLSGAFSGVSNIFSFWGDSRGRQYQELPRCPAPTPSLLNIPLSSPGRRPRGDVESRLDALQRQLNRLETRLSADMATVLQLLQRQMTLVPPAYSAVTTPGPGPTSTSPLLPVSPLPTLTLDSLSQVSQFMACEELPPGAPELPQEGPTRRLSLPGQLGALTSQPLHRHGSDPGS
(Patch clamp records ionic current or voltage across a cell membrane.)

Series [3] can be described thus: Membrane permeability by PAMPA assay. The conditions noted are these: read-out: permeability. The format is ADME. Background: The PAMPA barrier holds no transporters, so it reflects passive diffusion.
Series [4] is filed under the species Mus musculus. Description: Antiandrogenic activity in castrated mouse assessed as reduction in wet weight gain of seminal vesicle. The format is functional. In a few lines:
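Castrated mice, n = 4 or 5 per group; antiandrogenic activity read as change in seminal vesicle wet weight.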

The next series has as its target T2, Androgen receptor (Homo sapiens, UniProt P10275).
T2 sequence (P10275 whole entry): T1 sequence (whole entry)
As to the kind of experiment: Antagonist activity at human AR expressed in human HeLa cells co-transfected with MMTV-Luc-Hyg after 48 hrs by transient-luciferase reporter gene assay. The format is functional, cell-based.

A short description of series [5]: Metabolic stability in mouse liver microsomes assessed as compound remaining after 30 mins by LC-MS/MS analysis. The format is ADME, Microsome. Particulars: read-out: Stability. (In general: Microsomes from liver hold many membrane-bound enzymes, among them those of drug oxidation.)
Series [6] in a line: Metabolic stability in human liver microsomes assessed as compound remaining after 30 mins by LC-MS/MS analysis. Particulars: read-out: Stability. The format is ADME, Microsome.
The nature of series [7]: Metabolic stability in monkey liver microsomes assessed as compound remaining after 30 mins by LC-MS/MS analysis. Type of series: ADME, Macaca mulatta, Microsome. Particulars: rhesus monkey, read-out: Stability.
Series [8] is described as follows: Metabolic stability in rat liver microsomes assessed as compound remaining after 30 mins by LC-MS/MS analysis. The format is ADME, Microsome. Particulars: read-out: Stability.
Series [9] is described as follows: Metabolic stability in dog liver microsomes assessed as compound remaining after 30 mins by LC-MS/MS analysis. The format is ADME, Canis lupus familiaris, Microsome. The conditions noted are these: read-out: Stability.
Series [10] concerns LNCaP. As to the kind of experiment: Antitumor activity against human bicalutamide-resistant LNCAP cells xenografted in SCID mouse assessed as inhibition of tumor growth at 10 mg/kg, po qd for seven cycles of 5 days on, 2 days off. Type of series: functional, organism-based. The arrangement: dose 10 mg/kg. In a few lines: (§1)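 LNCaP-BC2 cells (2 × 10^6) inoculated subcutaneously into castrated 6-week-old male SCID mice. Randomised at tumour size 90–400 mm3, n = 5 per group. Oral dosing once daily in 5% gum arabic at 10 mL/kg, seven cycles of 5 days on and 2 days off. Tumour size and plasma PSA measured after 17 days. PSA expressed as day 17 level relative to day 0 level.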

The test system of series [11] is Mus musculus. Description: Inhibition of prostate specific antigen production in human bicalutamide-resistant LNCAP cells xenografted SCID mouse at 100 mg/kg, po qd for seven cycles of 5 days on and 2 days off measured on day 17. The format is functional, organism-based. The arrangement: dose 100 mg/kg. In a few lines: as §1
Series [12] has as its system LNCaP. Description: Antitumor activity against human bicalutamide-resistant LNCAP cells xenografted in SCID mouse assessed as inhibition of tumor growth at 100 mg/kg, po qd for seven cycles of 5 days on, 2 days off. Type of series: functional, organism-based. On the set-up: dose 100 mg/kg. A digest of the protocol: as §1
Series [13] concerns Mus musculus. Description: Inhibition of prostate specific antigen production in human bicalutamide-resistant LNCAP cells xenografted SCID mouse at 10 mg/kg, po qd for seven cycles of 5 days on and 2 days off measured on day 17. The format is functional, organism-based. On the set-up: dose 10 mg/kg. A digest of the protocol:
as §1

For another series, the system named is Canis familiaris. As to the kind of experiment: Cardiotoxicity in anesthetized dog assessed as QT prolongation by electrocardiographic analysis. Type of series: toxicity, organism-based, Canis lupus familiaris. Particulars: in vivo.

Consider `CC1(C)C(=O)N(c2ccc(C#N)c(Cl)c2)C(=S)N1CCCS(N)(=O)=O`, for which the remaining at 0.25 h in series [1] was 100%. This compound also displayed an EC5 in [2] of more than 10 µM. Also, the inhibition at 10 µM at hERG (KCNH2) is 17%. In addition, the Papp in series [3] amounted to 25 ×10⁻⁶ cm/s. Besides, the ED50 in the series listed under Mus musculus [4] (Mus musculus, read-out: ED50) stood at 10 mg/kg.

For `CC1(C)C(=O)N(c2ccc(C#N)c(Cl)c2)C(=S)N1c1cccc(S(N)(=O)=O)n1`, the remaining at 0.25 h in series [1] stood at 100%. In addition, the EC5 in series [2] is more than 10 µM. For the same compound, on hERG (KCNH2), the inhibition at 10 µM is 26%. In [3], the Papp stood at 1.3 ×10⁻⁶ cm/s. On Androgen receptor, the IC50 was found to be 600 nM. Also, the ED50 in the series filed under Mus musculus [4] (Mus musculus, read-out: ED50) was found to be 6 mg/kg.

On to `CC1(C)C(=O)N(c2ccc(C#N)c(C(F)(F)F)c2)C(=S)N1c1ccnc(S(N)(=O)=O)c1`, for which, in series [1], the remaining at 0.25 h was 97%. Besides, in series [2], the EC5 was more than 10 µM. Testing at 10 µM against hERG (KCNH2) gave an inhibition of 0%. The Papp in series [3] is 12 ×10⁻⁶ cm/s. This compound also displayed an IC50 against Androgen receptor of 1000 nM.

As to `CC1(C)NC(=S)N(c2ccc(C#N)c(C(F)(F)F)c2)C1=O`, the remaining at 0.5 h in series [5], in [6], in series [7], in series [8] and in [9] was less than 0.001% each time. The compound further had an EC5 in [2] of 0.001 µM.

Consider `CC1(C)C(=O)N(c2ccc(C#N)c(C(F)(F)F)c2)C(=S)N1c1cccc(S(N)(=O)=O)n1`, for which the inhibition entry in the series with LNCaP [10], in the series on Mus musculus [11], with LNCaP [12] and with Mus musculus [13] was “Active” throughout. Besides, the remaining at 0.25 h in series [1] was determined as 94%. In series [2], the EC5 was more than 10 µM. At hERG (KCNH2), this compound had an inhibition at 10 µM of 10%. Also, in series [3], the Papp was determined as 14 ×10⁻⁶ cm/s. The same compound had an IC50 against Androgen receptor of 700 nM. The Activity result with Canis familiaris was “Non-toxic”. Further, in the series listed under Mus musculus [4] (Mus musculus, read-out: ED50), the ED50 stood at 7 mg/kg.

Regarding `CC1(C)C(=O)N(c2ccc(C#N)c(C(F)(F)F)c2)C(=S)N1c1cncc(S(N)(=O)=O)c1`, in series [1], the remaining at 0.25 h came out at 95%. The EC5 in series [2] was more than 10 µM. For the same compound, the inhibition at 10 µM on hERG (KCNH2) stood at 33%. The Papp in [3] amounted to 14 ×10⁻⁶ cm/s. Also, the IC50 on Androgen receptor amounted to 1000 nM. Further, in the series listed under Mus musculus [4] (Mus musculus, read-out: ED50), the ED50 is 6 mg/kg.

As for `CC1(C)NC(=S)N(c2ccc(C#N)c(Cl)c2)C1=O`, the remaining at 0.5 h in [5] is 0.038%; in series [6], 0.022%; in series [7] it was 0.027%; in series [8], 0.075%; in series [9] it was less than 0.001%. For the same compound, the EC5 in series [2] turned out to be 0.0002 µM.

With `CC1(C)C(=O)N(c2ccc(C#N)c(Cl)c2)C(=S)N1c1cccc(S(N)(=O)=O)c1`, the remaining at 0.25 h in [1] worked out at 100%. Also, the EC5 in series [2] was more than 10 µM. For the same compound, at 10 µM the inhibition against hERG (KCNH2) was 58%. In addition, in [3], the Papp was 1.6 ×10⁻⁶ cm/s. Besides, in the series listed under Mus musculus [4] (Mus musculus, read-out: ED50), the ED50 is 84 mg/kg.

For `CC1(C)C(=O)N(c2ccc(C#N)c(Cl)c2)C(=S)N1c1cncc(S(N)(=O)=O)c1`, the remaining at 0.25 h in series [1] turned out to be 95%. This compound displayed an EC5 in series [2] of more than 10 µM. Moreover, the inhibition at 10 µM against hERG (KCNH2) stood at 52%. Further, the Papp in [3] was 13 ×10⁻⁶ cm/s. The same compound showed an IC50 at Androgen receptor of 2000 nM.

For `CC1(C)C(=O)N(c2ccc(C#N)c(C(F)(F)F)c2)C(=S)N1c1ccccc1`, the remaining at 0.25 h in series [1] came out at 80%. In [2], this compound gave an EC5 of 3 µM. Further, the Papp in series [3] was 0.69 ×10⁻⁶ cm/s. The compound further came in with an IC50 against Androgen receptor of 200 nM.

Take `CC(O)(CS(=O)(=O)c1ccc(F)cc1)C(=O)Nc1ccc(C#N)c(C(F)(F)F)c1` (configuration not stated) [BICALUTAMIDE]: the inhibition entry in the series with LNCaP [10], in the series with Mus musculus [11], in the series on LNCaP [12] and in the series on Mus musculus [13] was “inactive” throughout. Also, the remaining at 0.25 h in series [1] was 99%. Further, on hERG (KCNH2), the inhibition at 10 µM came to 7.4%. For the same compound, the ED50 in the series listed under Mus musculus [4] stood at 3 mg/kg.

Regarding `CC1(C)C(=O)N(c2ccc(C#N)c(C(F)(F)F)c2)C(=S)N1c1cccc(S(N)(=O)=O)c1`, the remaining at 0.25 h in series [1] amounted to 100%. Also, the EC5 in series [2] was more than 10 µM. Besides, the inhibition at 10 µM at hERG (KCNH2) was 41%. In series [3], the Papp came to 8.1 ×10⁻⁶ cm/s. For the same compound, half-maximal inhibition against Androgen receptor (IC50) required 300 nM. For the same compound, the ED50 in the series filed under Mus musculus [4] (Mus musculus, read-out: ED50) came to 63 mg/kg.
